Screens: PubChem BioAssay, The Scripps Research Institute Molecular Screening Center
Fh CTSL1 inh: blocks F. hepatica cathepsin L1 in PFM18AAP counter-screen | hit rate 0.49% among 300,000 | AID 1906 | recombinant F. hepatica cathepsin L1, Z-Leu-Arg-MCA fluorescence | inhibition, % at 5.96 µM;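 active = inhibition above the mean of all tested compounds plus 3 SD, set per screening campaign, cut at about 17% in these data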;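 note: 0% = plate median of test compound wells and 100% = 1 µM Z-Phe-Ala-diazomethylketone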
NS3 helicase inh: blocks Hepatitis C virus NS3 helicase unwinding; NS3 helicase DNA unwinding, Cy5 molecular beacon fluorescence; inhibition, % at 10.9 µM; hit rate 0.56% among 290,000; AID 1800;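 active = inhibition above the mean of all tested compounds plus 3 SD, set per campaign, cut at about 35% in these data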;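 note: 0% = DMSO wells and 100% = thioflavine S control wells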
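Assay system: hepatitis C virus NS3 helicase domain fragment enzyme. Also added: annealed dual-labelled DNA beacon duplex, ATP-started. Timing: 1 h reaction at 25 °C, ATP-initiated. Technique: Cy5 fluorescence at 0 and 60 min, beacon hairpin quenching. Evaluation: % inhibition of unwinding. Replication: one well per compound.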
EBNA-1 inhibitor: blocks EBNA-1 binding to DNA. AID 1950. inhibition, % at 14.8 µM. hit rate 0.34% among 300,000. EBNA-1 DNA binding, fluorescence polarization; in the data active = inhibition above about 28%
ZTA DNA inh: ZTA (EBV) inhibition in EBNA-1 counter-screen; hit rate 0.15% among 320,000; ZTA-DNA binding, fluorescence polarization; inhibition, % at 11 µM; P03206; in the data active = inhibition above about 33%
Target sequence (P03206 whole entry, looked up): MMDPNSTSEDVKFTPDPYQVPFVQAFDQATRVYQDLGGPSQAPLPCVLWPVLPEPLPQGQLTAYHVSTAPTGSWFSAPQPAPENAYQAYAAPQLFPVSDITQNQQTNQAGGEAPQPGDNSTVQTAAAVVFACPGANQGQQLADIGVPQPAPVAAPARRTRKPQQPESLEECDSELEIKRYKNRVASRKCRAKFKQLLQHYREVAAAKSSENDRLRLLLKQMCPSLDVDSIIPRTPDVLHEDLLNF
EBNA-1 inh conf: EBNA-1 (EBV) inhibition, confirmation; hit rate 35% among 830; shares compounds with EBNA-1 inhibitor; inhibition, % at 14.8 µM; Recombinant EBNA-1 DBD, Cy5-DNA fluorescence polarization;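 active = mean inhibition across replicates above a set limit taken from the earlier primary screen, cut at about 28% in these data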;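 note: plate controls were EBNA-1 protein with DMSO for no effect and wells lacking EBNA-1 for full effect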
ZTA counter trip: ZTA (EBV) inhibition, triplicate counter-screen. shares compounds with EBNA-1 inhibitor. Zta-ZRE DNA binding, Cy5 fluorescence polarization. inhibition, % at 11.1 µM. 830 tested, under 10 active. AID 2328;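 active = mean inhibition over triplicates above a set limit taken from the primary EBNA-1 screen, cut at about 37% in these data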;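 note: purified full length Zta protein with Cy5 labeled ZRE DNA probe; 0% = Zta with DMSO and 100% = wells lacking Zta protein; inhibitors lower polarization by freeing the labeled DNA probe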
* hit, by the source's call; / = no result shown. An excerpt weighted towards active compounds, which were near 1.4% of everything screened.

SMILES | Fh CTSL1 inh | NS3 helicase inh | EBNA-1 inhibitor | ZTA DNA inh | EBNA-1 inh conf | ZTA counter trip
CCNC1=C(Cl)C(=O)c2ccccc2C1=O | 8.4 | -0.3 | 0.0 | 1.0 | / | /
COc1cc2[nH]c(=O)n(Cc3ccccc3Cl)c(=O)c2cc1OC | -0.6 | -7.4 | 39.4* | -7.0 | 21.7 | 2.7
CC(=O)Oc1ccc(C2OC(=O)c3ccccc3N2C(C)=O)cc1 (centres undefined) | -8.4 | -6.6 | 11.8 | 14.4 | / | /
CCCCN(C(=O)c1cc(CC)c(C)s1)c1c(N)n(CC(C)C)c(=O)[nH]c1=O | -0.8 | 1.5 | 66.4* | -16.3 | 4.3 | -6.2
COc1ccc2oc(C(=O)Nc3nccs3)c(C)c2c1 | 1.1 | / | 29.2* | -6.5 | 54.8* | 13.2
COC(=O)CN1C(=O)COc2ccc(Cl)cc21 | 4.5 | -0.4 | -5.7 | 6.4 | / | /
Cc1ccc(N2CC(C(=O)NCCN3CCOCC3)CC2=O)cc1 (centres undefined) | -2.1 | -1.9 | 7.1 | 0.8 | / | /
COc1ccc(-c2sc3cc(OC)c(OC)cc3c2C#CC2(O)CCCCC2)cc1 | / | / | / | 9.1 | / | /
CSc1nc2ccc(NC(=O)c3ccc(Cl)s3)cc2s1 | -5.2 | 10.5 | 37.8* | -5.8 | 33.5* | 3.4
COC(=O)c1ccc(OC)c(CSc2nnc(-c3ccc(C(C)(C)C)cc3)o2)c1 | 1.2 | -0.9 | -5.7 | -10.4 | / | /
Cc1cc(=O)oc2c3c(cc(OCC(=O)N4CCC[C@H]4C(=O)O)c12)OC(C)(C)CC3 | 0.8 | 5.1 | 174.4* | -2.4 | -1.2 | -4.6
CC(C)NC(=O)C1CC(=O)N(c2ccc(F)c(Cl)c2)C1 (centres undefined) | -2.9 | -7.3 | 31.8* | -17.8 | 4.2 | 6.2
O=C(Nc1ccc(Oc2ccc3c(c2)C(=O)N(c2ccc(O)cc2)C3=O)cc1)c1cccs1 | 7.2 | -4.5 | 28.4* | 22.3 | 55.3* | 13.1
CCOc1ccc(C(=O)NCCCCNC(=O)c2ccc(OCC)cc2)cc1 | -3.9 | -9.0 | 28.1* | -5.9 | 25.1 | 0.3
COC(=O)c1ccc(Nc2cc(C)nc(-c3ccccc3O)n2)cc1 | 4.5 | 4.2 | 29.4* | -2.9 | 0.1 | -3.8
CC1=NN(c2ccccc2)C(=O)C1N=Nc1ccc(C)cc1 (centres undefined) | -1.6 | -2.5 | 3.2 | 1.8 | / | /
O=C(NN1C(=O)c2ccc3c4c(ccc(c24)C1=O)CC3)c1ccc(Br)cc1 | 1.8 | -2.8 | 55.4* | -6.8 | 6.4 | 8.5
COc1cc(/C=C2\SC(=S)N(NS(=O)(=O)c3ccccc3)C2=O)cc(OC)c1OC | 9.3 | 24.4 | -1.3 | 8.3 | / | /
CN1C(=O)/C(=C/c2cccc(Cl)c2)Sc2ccc(C(=O)N3CCCC3)cc21 | 5.0 | -8.8 | 6.6 | 1.6 | / | /
O=C(Nc1ccc(S(=O)(=O)N2CCCC2)cc1)C1CCCN1C(=O)c1cccs1 (centres undefined) | -0.2 | -0.3 | 5.7 | 0.8 | / | /
COc1ccc(O)c(/C=N/NC(=O)CCC(=O)Nc2ccc(C)cc2)c1 | 4.1 | -28.1 | 49.7* | 10.4 | -0.1 | 6.2
c1ccc(-n2cc(CN3CCCC(CN4CCCC4)C3)c(-c3ccc4c(c3)OCO4)n2)cc1 (centres undefined) | 2.4 | -32.5 | 4.8 | 10.8 | / | /
O=C(O)c1ccc2c(c1)C(=O)/C(=C/c1ccccc1)C2=O | -2.4 | 5.1 | -2.4 | 10.5 | / | /
Cc1ccc(C(O)c2nccn2C)o1 (centres undefined) | 15.0 | 0.7 | -10.0 | -22.9 | / | /
O=C(O)CN1C(=O)COc2cc(S(=O)(=O)N3CCCC3)ccc21 | -1.4 | -3.1 | 2.0 | 6.8 | / | /
SMILES | Fh CTSL1 inh | NS3 helicase inh | EBNA-1 inhibitor | ZTA DNA inh | EBNA-1 inh conf | ZTA counter trip
COc1ccc(CNC(=O)Nc2ccc(C)cc2C)cc1 | 1.3 | 8.9 | 63.2* | -0.3 | 28.4* | -1.1
COc1ccc(N2CCN(S(=O)(=O)c3ccc(C(=O)NCc4ccco4)cc3)CC2)cc1 | -3.5 | -3.6 | 38.0* | -11.8 | 26.8 | 3.3
Cc1ccc(NC(=O)CCCN2C(=O)c3cccc4cccc(c34)C2=O)cc1 | -1.3 | 5.0 | 55.4* | 11.6 | 9.2 | 7.5
CCCCOc1ccc(C(=O)Nc2ccc(C)cc2[N+](=O)[O-])cc1 | 1.9 | 10.8 | 34.1* | -4.6 | 1.0 | 7.4
C(=N\Nc1nc(N2CCCC2)nc(N2CCCC2)n1)/c1ccccc1OCc1ccccc1 | 8.7 | 0.1 | 38.2* | -16.1 | 24.3 | -1.7
Cc1ccc(S(=O)(=O)N2CCN(S(=O)(=O)N(C)C)CC2)cc1 | -0.8 | 8.2 | -1.9 | -14.9 | / | /
COC(=O)C1CCCN1S(=O)(=O)c1ccc2ccccc2c1 (centres undefined) | 2.5 | -2.9 | -7.5 | 13.4 | / | /
Cc1c(NC(=O)COC(=O)c2cc(-c3ccc(-c4ccccc4)cc3)nc3ccccc23)c(=O)n(-c2ccccc2)n1C | -1.2 | 1.4 | 31.4* | 18.1 | 16.2 | -0.7
